Source: ChEMBL document CHEMBL1153892 (Bioorg Med Chem, 2009)
The source made the active and inactive calls. The rule behind the calls is not given here.

Legend:
[1] = molecular target: T1, M-phase inducer phosphatase 2 (Homo sapiens, UniProt P30305); experiment: Inhibition of histidine-tagged human recombinant Cdc25B catalytic domain expressed in Escherichia coli
T1 sequence (P30305 whole entry): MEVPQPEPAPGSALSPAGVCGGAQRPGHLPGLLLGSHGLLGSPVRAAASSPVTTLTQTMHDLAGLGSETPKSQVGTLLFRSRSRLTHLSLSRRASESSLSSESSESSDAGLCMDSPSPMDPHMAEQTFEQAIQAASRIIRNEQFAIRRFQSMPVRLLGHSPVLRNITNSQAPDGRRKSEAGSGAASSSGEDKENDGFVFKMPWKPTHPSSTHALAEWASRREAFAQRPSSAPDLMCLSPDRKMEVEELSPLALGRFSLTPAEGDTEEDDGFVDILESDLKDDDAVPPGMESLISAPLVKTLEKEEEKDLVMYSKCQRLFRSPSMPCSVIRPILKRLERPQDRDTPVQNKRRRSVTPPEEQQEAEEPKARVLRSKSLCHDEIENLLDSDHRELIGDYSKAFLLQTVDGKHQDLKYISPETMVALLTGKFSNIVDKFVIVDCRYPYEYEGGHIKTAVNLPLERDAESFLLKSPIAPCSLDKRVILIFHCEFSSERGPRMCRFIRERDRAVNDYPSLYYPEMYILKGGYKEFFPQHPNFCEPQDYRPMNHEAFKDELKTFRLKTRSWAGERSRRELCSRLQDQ

[2] = molecular target: T2, Dual specificity protein phosphatase 6 (Rattus norvegicus, UniProt Q64346); experiment: Inhibition of histidine-tagged rat recombinant MKP3 catalytic domain expressed in Escherichia coli BL21(DE3)
T2 sequence (Q64346 whole entry): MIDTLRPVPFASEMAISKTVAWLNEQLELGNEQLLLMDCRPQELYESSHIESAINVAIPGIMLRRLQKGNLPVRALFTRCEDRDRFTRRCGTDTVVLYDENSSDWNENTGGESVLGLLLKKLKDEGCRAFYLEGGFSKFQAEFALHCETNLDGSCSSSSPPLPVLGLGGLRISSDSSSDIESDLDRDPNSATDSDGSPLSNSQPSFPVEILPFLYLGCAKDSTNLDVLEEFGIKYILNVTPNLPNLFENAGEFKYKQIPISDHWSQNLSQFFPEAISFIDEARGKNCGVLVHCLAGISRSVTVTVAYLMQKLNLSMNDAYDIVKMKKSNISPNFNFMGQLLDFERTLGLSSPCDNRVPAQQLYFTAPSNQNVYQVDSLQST
How it was run: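 Recombinant MKP-3 was expressed from a bacterial plasmid. Phosphatase activity was read from O-methyl fluorescein phosphate hydrolysis in a 25 μL final mixture, incubated 20 or 60 min at ambient temperature. Product fluorescence was read at excitation 485 nm and emission 530 nm. IC50 came from at least six inhibitor concentrations.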

[3] = molecular target: T3, Dual specificity protein phosphatase 1 (Mus musculus, UniProt P28563); experiment: Inhibition of histidine-tagged mouse MKP1 catalytic domain expressed in […]
T3 sequence (P28563 whole entry): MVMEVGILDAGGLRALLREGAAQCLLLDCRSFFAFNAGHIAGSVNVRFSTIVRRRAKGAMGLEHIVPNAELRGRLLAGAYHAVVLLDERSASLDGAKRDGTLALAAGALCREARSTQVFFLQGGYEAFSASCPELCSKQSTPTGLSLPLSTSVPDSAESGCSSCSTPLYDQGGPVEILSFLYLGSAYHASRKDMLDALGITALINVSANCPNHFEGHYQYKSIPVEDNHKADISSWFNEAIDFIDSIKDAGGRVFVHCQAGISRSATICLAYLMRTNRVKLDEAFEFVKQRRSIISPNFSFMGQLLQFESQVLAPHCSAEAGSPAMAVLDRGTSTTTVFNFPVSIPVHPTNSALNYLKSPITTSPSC

[4] = test system: A2780; experiment: Antiproliferative activity against human A2780 cells after 2 days by alamar-blue assay; type: functional, cell-based; details: A2780, 48 h
[5] = test system: A2780; experiment: Antiproliferative activity against human A2780 cells assessed as growth inhibition after 2 days by microscopic analysis; type: functional, cell-based
[6] = molecular target: T1, M-phase inducer phosphatase 2; experiment: Inhibition of histidine-tagged full length human Cdc25B expressed in Escherichia coli
How it was run: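 His6-tagged full-length enzyme purified from E. coli on Ni-NTA resin. Substrate is O-methyl fluorescein phosphate. Buffer is 30 mM Tris pH 8.5, 75 mM NaCl, 1 mM EDTA, 0.033% BSA and 1 mM DTT (final). Incubation runs 20 or 60 min at ambient temperature. Fluorescence is read at ex 485 / em 530 nm. IC50 comes from at least six concentrations.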

SMILES	IC50 [1] [µM]	IC50 [2] [µM]	IC50 [3] [µM]	IC50 [4] [µM]	Activity [5]	IC50 [6] [µM]
O=C1C2=C(C(=O)c3c(O)cccc31)S(=O)(=O)CCN2	0.88	> 50	33.8	2.1		
CCOC1=CC(=O)C(=O)c2ccccc21	0.27	1.35	0.82	0.37		
O=C1C=CC(=O)c2c(O)cccc21 [JUGLONE]	1.98	12.4	13	1.4		
O=C1c2cc3c(cc2C(=O)C2OC12)CCCC3 (stereo not given)	22.3	49.9	> 50			
O=C1C=CC(=O)c2cc3c(cc21)CCCC3	9.53	> 50	21.8			
O=C1c2ccccc2C(=O)c2ccccc21 [ANTHRAQUINONE]	9.51	> 50	> 50			
O=C1C=CC(=O)c2c(O)ccc(O)c21 [NAPHTHAZALIN]	1	6.9	9.37			
O=C1C=CC(=O)c2ccccc21 [NAPHTHOQUINONE]	2.76	19.8	8.45	2.3		
O=C1C2=C(C(=O)c3ccccc31)S(=O)(=O)CCN2	0.94	42.6	17.8	4.3		
O=C1C=C(NCCO)C(=O)c2ccccc21	> 50	> 50	> 50	64		
CC1=CC(=O)c2ccccc2C1=O [MENADIONE]	3.38	20.5	24	2.6		
O=C1C2=C(C(=O)c3cc4c(cc31)CCCC4)S(=O)(=O)CCN2	2.3	> 50	38.7			
O=C1C=CC(=O)C=C1 [BENZOQUINONE]	> 50	> 50	> 50	7.8		
CC1=C(NCCO)C(=O)c2ccccc2C1=O	> 50	> 50	> 50		Active	
C[C@@]12CCCc3coc(c31)C(=O)c1cc3c(cc12)C(=O)C1=C(NCCS1(=O)=O)C3=O [ADOCIAQUINONE B]	0.11	1.53	1.1			0.08
